Published values pooled from the literature.
Lines come from different studies, so protocols differ. Values after ≈ are worked out from the molar mass of the structure shown.
Read-out: microbial growth

| SMILES | organism | technique | strain | time | MIC [µg/mL] |
| --- | --- | --- | --- | --- | --- |
| O=C(O)c1cccc(-n2c(/C=C/c3ccc(Cl)cc3)nc3ccncc3c2=O)c1 | Enterococcus faecium | broth dilution | NCTC7171 |  | > 128 |
| O=C(O)CCc1cccc(Oc2ccc(-c3noc(-c4ccc(O)cc4)n3)cc2)c1 | Enterococcus faecium | broth dilution |  | 24 h | > 32 |
| CC(=O)Oc1cccc(-n2c(/C=C/c3ccc([N+](=O)[O-])cc3)nc3ccccc3c2=O)c1 | Enterococcus faecium | broth dilution | NCTC7171 |  | 64 (≈ 150 µM) |
| C/C(=C\c1ccc(O)cc1)C(=O)Nc1ccc(C(=O)N[C@@H](CC(N)=O)C(=O)Nc2ccc(C(=O)Nc3ccc(C(=O)Nc4ccc(C(=O)O)cc4)c(O)c3OC(C)C)cc2)cc1 | Citrobacter freundii |  | DSM30039 |  | 0.125 (≈ 0.148 µM) |
| C[N+](C)(C)CCCc1ccc(Oc2ccc(-c3noc(-c4ccc(O)cc4)n3)cc2)cc1.[I-] | Enterococcus faecium | broth dilution |  | 24 h | 16 |
| O=C(O)c1cn(C2CC2)c2cc(N3CCNCC3)c(F)cc2c1=O | Mycobacterium intracellulare | resazurin | ATCC23068 |  | 1 (≈ 3.02 µM) |
| O=C(O)c1cccc(-n2c(/C=C/c3ccc(C#CCO)cc3)nc3ccccc3c2=O)c1 | Enterococcus faecium | broth dilution | NCTC7171 |  | > 128 |
| O=C(O)CCc1ccccc1Oc1ccc(-c2noc(-c3ccc(O)cc3)n2)cc1 | Enterococcus faecium | broth dilution |  | 24 h | > 32 |
| O=C(O)c1cn(C2CC2)c2cc(N3CCNCC3)c(F)cc2c1=O | Mycobacterium intracellulare | broth dilution | ATCC23068 |  | 0.63 (≈ 1.9 µM) |
| O=C(O)c1cn(C2CC2)c2cc(N3CCNCC3)c(F)cc2c1=O | Citrobacter freundii |  | DSM30039 |  | ≤ 0.03 |
| COC(=O)CCNC(=O)c1cccc(-n2c(/C=C/c3ccc(C#N)cc3)nc3ccccc3c2=O)c1 | Enterococcus faecium | broth dilution | NCTC7171 |  | > 128 |
| CO[C@@H](C(N)=O)[C@H](NC(=O)c1ccc(NC(=O)c2ccc(C#N)cc2)cc1)C(=O)Nc1ccc(C(=O)Nc2ccc(C(=O)Nc3ccc(C(=O)O)cc3)c(O)c2OC(C)C)cc1 | Citrobacter freundii |  | DSM30039 |  | ≤ 0.03 |
| COCCNc1ccc(-c2nc(-c3ccc(Oc4ccccc4)cc3)no2)cc1 | Enterococcus faecium | broth dilution |  | 24 h | > 32 |
| N#Cc1ccc(/C=C/c2nc3ccncc3c(=O)n2-c2cccc(O)c2)cc1 | Enterococcus faecium | broth dilution | NCTC7171 |  | 128 (≈ 349 µM) |
| CC(C)Oc1c(NC(=O)c2ccc(NC(=O)[C@H](CC(N)=O)NC(=O)c3ccc(NC(=O)c4ccc(C#N)s4)cc3)cc2)ccc(C(=O)Nc2ccc(C(=O)O)cc2)c1O | Citrobacter freundii |  | DSM30039 |  | ≤ 0.03 |
